In ChEMBL document CHEMBL2396601, “Synthesis and antiprotozoal activity of dicationic m-terphenyl and 1,3-dipyridylbenzene derivatives” (J Med Chem, 2013):
Active and inactive are the calls of the source. The calls are words filed in the database; no cut-off is given here.

Tests used:
[1] = system: Trypanosoma brucei rhodesiense; assay: Antiprotozoal activity against Trypanosoma brucei rhodesiense STIB900 infected in NMRI mouse assessed as host mean survival days at 25 mg/kg, po qd for 4 days; type: functional
Outline: (§1)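 Acute-stage HAT mouse model infected with STIB900. Cure means survival to 60 days after infection with no parasitemia relapse. Mean survival days are counted from infection and use every mouse: relapsed mice, plus cured mice entered as >60 days.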

L6 = assay: Cytotoxicity against rat L6 cells after 72 hrs by Alamar Blue assay; type: cell-based; details: L6, 72 h
Outline: (§2)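 Uses T. b. rhodesiense STIB900, T. cruzi Tulahuen C2C4 LacZ intracellular amastigotes, or L6 rat myoblasts depending on line.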

[2] = Selectivity index, ratio of IC50 for rat L6 cells to IC50 for Plasmodium falciparum K1; type: toxicity, cell-based; details: L6 cells, read-out: Ratio IC50
Outline: (§3)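 Selectivity index is IC50 against L6 rat myoblast cells divided by IC50 against the named parasite.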

Plasmodium falciparum = assay: Antiprotozoal activity against chloroquine-resistant Plasmodium falciparum K1 after 48 hrs by [3H]-hypoxanthine incorporation assay; type: functional, organism-based
[3] = Selectivity index, ratio of IC50 for rat L6 cells to IC50 for Trypanosoma cruzi Tulahuen C2C4; type: toxicity, cell-based; details: read-out: Ratio IC50; outline: as §3
Trypanosoma cruzi = assay: Antiprotozoal activity against intracellular amastigote form of Trypanosoma cruzi Tulahuen C2C4 expressing LacZ infected in rat L6 cells after 48 hrs; type: functional, organism-based; details: Tulahuen C2C4, L6, 48 h; outline: as §2
[4] = Selectivity index, ratio of IC50 for rat L6 cells to IC50 for Trypanosoma brucei rhodesiense STIB900; type: toxicity, cell-based; details: L6 cells, read-out: Ratio IC50; outline: as §3
[5] = system: Trypanosoma brucei rhodesiense; assay: Antiprotozoal activity against Trypanosoma brucei rhodesiense STIB900 after 72 hrs by Alamar Blue assay; type: functional, organism-based; outline: as §2
[6] = system: Trypanosoma brucei rhodesiense; assay: Antiprotozoal activity against Trypanosoma brucei rhodesiense STIB900 infected in NMRI mouse assessed as host mean survival days at 5 mg/kg, ip qd for 4 days; type: functional; details: route intraperitoneal; outline: as §1
[7] = system: Trypanosoma brucei rhodesiense; assay: Antiprotozoal activity against Trypanosoma brucei rhodesiense STIB900 infected in NMRI mouse assessed as reduction of parasitemia relapse at 5 mg/kg, ip qd for 4 days; type: functional, organism-based; parameters: dose 5 mg/kg
Outline: (§4)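 Mouse model of acute (early) stage HAT with T. b. rhodesiense STIB900, groups of 4 mice. Amidines dosed intraperitoneally, 4 daily doses of 5 mg/kg or single doses; prodrugs dosed orally, 4 daily doses of 25 mg/kg. Cure means survival to 60 days after infection with no parasitemia relapse. Mean survival days counts all mice, with cured mice scored as >60 days.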

Leishmania amazonensis = assay: Antiprotozoal activity against intracellular amastigote form of Leishmania amazonensis infected in CD1 mouse macrophages after 72 hrs by […]; type: functional, organism-based
[8] = Selectivity index, ratio of IC50 for rat L6 cells to IC50 for Leishmania amazonensis; type: toxicity, cell-based; details: read-out: Ratio IC50; outline: as §3
[9] = system: Trypanosoma brucei rhodesiense; assay: Antiprotozoal activity against Trypanosoma brucei rhodesiense STIB900 infected in NMRI mouse assessed as host mean survival days at 10 mg/kg, ip; type: functional; details: route intraperitoneal; outline: as §1
[10] = system: Trypanosoma brucei rhodesiense; assay: Antiprotozoal activity against Trypanosoma brucei rhodesiense STIB900 infected in NMRI mouse assessed as reduction of parasitemia relapse at 10 mg/kg, ip; type: functional, organism-based; parameters: dose 10 mg/kg; outline: as §4
[11] = system: Trypanosoma brucei rhodesiense; assay: Antiprotozoal activity against Trypanosoma brucei rhodesiense STIB900 infected in NMRI mouse assessed as reduction of parasitemia relapse at 25 mg/kg, po qd for 4 days; type: functional, organism-based; parameters: dose 25 mg/kg; outline: as §4
Mus musculus [12] = assay: Toxicity in BALB/c mouse assessed as tremors measured after second dose at 30 mg/kg, ip qd for 5 days; type: organism-based; parameters: dose 30 mg/kg, route intraperitoneal; details: in vivo, 120 h
Outline: (§5)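 Tolerability check before efficacy testing in uninfected BALB/c mice, groups of two, given 30 mg/kg ip daily for five days. Watched for overt toxicity signs such as tremors and hyperactivity after each dose. Mice showing adverse effects were euthanized.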

Mus musculus [13] = assay: Toxicity in BALB/c mouse assessed as hyperactivity measured after first dose at 30 mg/kg, ip qd for 5 days; type: organism-based; parameters: dose 30 mg/kg, route intraperitoneal; details: in vivo, 120 h; outline: as §5
[14] = Trypanosoma brucei, STIB900, 72 h

| Compound | MSD [1] [days] | IC50 (L6) [µM] | selectivity ratio [2] | IC50 (Plasmodium falciparum; Plasmodium falciparum, K1) [µM] | selectivity ratio [3] | IC50 (Trypanosoma cruzi) [µM] | selectivity ratio [4] | IC50 [5, 14] [µM] | MSD [6] [days] | Activity [7] | IC50 (Leishmania amazonensis) [µM] | selectivity ratio [8] | MSD [9] [days] | IC50 (Plasmodium falciparum) [µM] | IC50 [5] [µM] | Activity [10] | Activity [11] | Activity (Mus musculus [12]) | Activity (Mus musculus [13]) |
| --- | --- | --- | --- | --- | --- | --- | --- | --- | --- | --- | --- | --- | --- | --- | --- | --- | --- | --- | --- |
| CO/N=C(\N)c1ccc(-c2cccc(-c3ccc(/C(N)=N\OC)cn3)c2)nc1.Cl | >53.75 | > 150 | > 42 | 3.56 | > 1 | 117 | > 6 | 26.3 |  |  |  |  |  |  |  |  |  |  |  |
| Nc1nc(N)nc(Nc2ccc([As]3SCC(CO)S3)cc2)n1 (stereo not drawn) [MELARSOPROL] |  |  |  |  |  |  |  |  | >60 | Active |  |  |  |  |  |  |  |  |  |
| Cl.Cl.c1cc(-c2ccc(C3=NCCN3)cc2)cc(-c2ccc(C3=NCCN3)cc2)c1 |  | 2.55 | 35 | 0.073 | < 1 | 18.9 | 37 | 0.068 | 9.25 | inactive |  |  |  |  |  |  |  |  |  |
| CN(C)CC(=O)O/N=C(\N)c1ccc(-c2cccc(-c3ccc(/C(N)=N\OC(=O)CN(C)C)cn3)c2)nc1 | >52 | 62.9 | 129 | 0.486 | < 1 | 72.3 | 6 | 9.84 |  |  |  |  |  |  |  |  |  |  |  |
| C[C@@H]1[C@H](O)[C@@H](C)/C=C/C=C/C=C/C=C/C=C/C=C/C=C/[C@H](O[C@@H]2O[C@H](C)[C@@H](O)[C@H](N)[C@@H]2O)C[C@@H]2O[C@](O)(C[C@@H](O)C[C@@H](O)[C@H](O)CC[C@@H](O)C[C@@H](O)CC(=O)O[C@H]1C)C[C@H](O)[C@H]2C(=O)O [AMPHOTERICIN B] |  |  |  |  |  |  |  |  |  |  | 0.124 |  |  |  |  |  |  |  |  |
| N=C(Nc1ccc(-c2cccc(-c3cccc(NC(=N)c4ccccc4)c3)c2)cc1)c1ccccc1 |  | 2.52 | 66 | 0.038 | 1 | 2.14 | 4 | 0.635 |  |  | 0.907 | 3 |  |  |  |  |  |  |  |
| COc1cc(-c2cccc(C(=N)N)c2)cc(-c2cccc(C(=N)N)c2)c1.Cl.Cl |  | 137 | 4960 | 0.028 | 2 | 55.9 | 4700 | 0.029 | 10 | inactive |  |  |  |  |  |  |  |  |  |
| Cl.N=C(N)c1ccc(-c2cccc(-c3ccc(C(=N)N)cn3)c2)nc1 |  |  | > 3760 |  |  |  | > 8820 |  | >60 |  |  |  | >60 | 0.04 | 0.017 |  |  |  |  |
| Cl.Cl.N=C(N)c1ccc(-c2cc(N)cc(-c3ccc(C(=N)N)cc3)c2)cc1 |  | > 150 | > 1100 | 0.136 | > 1 | 149 | > 39800 | 0.004 | >35 | inactive |  |  |  |  |  |  |  |  |  |
| Cl.Cl.Cl.N=C(N)c1ccc(-c2cc(Cl)cc(-c3ccc(C(=N)N)cc3)c2)cc1 |  | 21.9 | 561 | 0.039 | < 1 | 65.5 | 700 | 0.031 | 15.25 | inactive |  |  |  |  |  |  |  |  |  |
| CC(C)NC(=N)c1ccc(-c2cccc(-c3ccc(C(=N)NC(C)C)cc3)c2)cc1.Cl.Cl |  | 102 | 6580 | 0.016 | < 1 | > 150 | 2160 | 0.047 | 13.5 | inactive |  |  |  |  |  |  |  |  |  |
| N=C(N)c1ccc(-c2cccc(-c3ccc(C(=N)N)cn3)c2)nc1 |  |  |  |  |  |  |  |  |  | Active |  |  |  |  |  | Active |  |  |  |
| Cl.Cl.N/C(=N\O)c1cccc(-c2cccc(-c3cccc(/C(N)=N\O)c3)c2)c1 | 7.25 | 5.6 | < 1 | 8.23 | < 1 | 11.2 | 2 | 2.55 |  |  |  |  |  |  |  |  | inactive |  |  |
| CC(C)Oc1cc(NC(=N)c2ccccn2)ccc1-c1cc(Cl)cc(-c2ccccc2)c1 |  | 9.69 | < 1 | > 10 | 2 | 4.18 | < 1 | 32.4 |  |  | 0.933 | 10 |  |  |  |  |  |  |  |
| N=C(Nc1cccc(-c2cc(Cl)cc(-c3cccc(NC(=N)c4ccccc4)c3)c2)c1)c1ccccc1 |  | 4.1 | 58 | 0.071 | 2 | 2.09 | 8 | 0.533 |  |  | 2.43 | 2 |  |  |  |  |  |  |  |
| CO/N=C(\N)c1cccc(-c2cccc(-c3cccc(/C(N)=N\OC)c3)c2)c1.Cl.Cl | 17.25 | 20.3 | 2 | 9.31 | < 1 | 24.1 | 2 | 11.3 |  |  |  |  |  |  |  |  | inactive |  |  |
| Cl.Cl.N=C(N)c1cccc(-c2cccc(-c3cccc(C(=N)N)c3)c2)c1 |  | 125 | 3320 | 0.038 | 4 | 35 | 2270 | 0.055 | 18.5 | inactive |  |  |  |  |  |  |  |  |  |
| CO/N=C(/N)c1ccc(-c2cccc(-c3ccc(/C(N)=N\OC)cc3)c2)cc1.Cl.Cl | >34.25 | 19.2 | < 2 | > 10 | < 1 | 92.6 | 4 | 4.44 |  |  |  |  |  |  |  |  |  |  |  |
| Cl.Cl.Cl.N=C(Nc1cccc(-c2cc(Cl)cc(-c3cccc(NC(=N)c4ccccn4)c3)c2)c1)c1ccccn1 |  | 2.5 | 450 | 0.006 | 47 | 0.053 | 133 | 0.019 |  |  | 0.095 | 26 |  |  |  |  |  | Toxic | Toxic |
| Cl.Cl.N/C(=N/O)c1ccc(-c2cccc(-c3ccc(/C(N)=N\O)cc3)c2)cc1 | >51.25 | > 150 |  | > 10 |  | > 150 | > 14 | 10.9 |  |  |  |  |  |  |  |  |  |  |  |
| N=C(Nc1ccc(-c2cc(Cl)cc(-c3cccc(NC(=N)c4ccccc4)c3)c2)cc1)c1ccccc1 |  | 2.27 | 58 | 0.039 | 1 | 2.04 | 13 | 0.178 |  |  | 1.02 | 2 |  |  |  |  |  |  |  |
| Cl.Cl.N=C(N)c1ccc(-c2cccc(-c3cccc(C(=N)N)c3)c2)cc1 |  | 28.5 | 1950 | 0.015 | 1 | 27.1 | 544 | 0.052 | 34.75 | inactive |  |  |  |  |  |  |  |  |  |
| Cl.Cl.N=C(N)c1ccc(-c2cc(-c3ccc(C(=N)N)cc3)cc([N+](=O)[O-])c2)cc1 |  | > 150 | > 8380 | 0.018 | > 2 | 57.2 | > 7480 | 0.02 | 20 | inactive |  |  |  |  |  |  |  |  |  |
| CC(C)Oc1ccc(NC(=N)c2ccccn2)cc1-c1cc(Cl)cc(-c2ccccc2)c1 |  | 3.77 | 1 | 3.08 | 1 | 2.98 | < 1 | 12.3 |  |  | 1.88 | 2 |  |  |  |  |  |  |  |
| Cl.Cl.N=C(Nc1ccc(-c2cccc(-c3cccc(NC(=N)c4ccccn4)c3)c2)cc1)c1ccccn1 |  | 2.72 | 13 | 0.208 | 7 | 0.388 | 1 | 1.94 |  |  | 0.123 | 22 |  |  |  |  |  | Toxic | Toxic |
